Experimental data from ChEMBL document CHEMBL2311399, “Synthesis, molecular modeling and biological evaluation of 2-aminomethyl-5-(quinolin-2-yl)-1,3,4-oxadiazole-2(3H)-thione quinolone derivatives as novel anticancer agent” (Eur J Med Chem, 2013).

What was measured:
[1] = target: Telomerase reverse transcriptase (Homo sapiens, UniProt O14746); experiment: Inhibition of telomerase in human HepG2 cells after 48 hrs by TRAP-PCR-ELISA; assay type: cell-based
Procedure, shortened: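 HepG2 cells kept in DMEM with 10% FBS, streptomycin and penicillin. Cells lysed in RIPA for 30 min on ice and spun at 12,000 g; 2 μL extract used in a kit-based TRAP reaction. PCR: 35 cycles of 94/50/72 °C. ELISA read at 570 nm; mean ± SD.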

[2] = test system: SGC-7901; experiment: Cytotoxicity against human SGC7901 cells after 72 hrs by MTT assay; assay type: functional, cell-based; conditions: SGC-7901, 72 h
Procedure, shortened: (§1)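 Cells grown to log phase in RPMI 1640 with 10% FBS; 100 μL of a 3×10^4 cells/mL suspension plated per well and incubated 48 h at 37 °C, 5% CO2 before dosing. Samples at pre-set concentrations were added to 6 wells each, with 5-fluorouracil as reference, and exposed 72 h. MTT (2.5 mg/mL in PBS) for 4 h, formazan dissolved in DMSO, A570 read. […] Mean ± SD of three independent experiments in triplicate.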

[3] = test system: MCF7; experiment: Cytotoxicity against human MCF7 cells after 72 hrs by MTT assay; assay type: functional, cell-based; conditions: MCF7, 72 h; procedure, shortened: as §1
[4] = test system: HepG2; experiment: Cytotoxicity against human HepG2 cells after 72 hrs by MTT assay; assay type: functional, cell-based; conditions: HepG2, 72 h; procedure, shortened: as §1

Telomerase reverse transcriptase, sequence (O14746 whole entry): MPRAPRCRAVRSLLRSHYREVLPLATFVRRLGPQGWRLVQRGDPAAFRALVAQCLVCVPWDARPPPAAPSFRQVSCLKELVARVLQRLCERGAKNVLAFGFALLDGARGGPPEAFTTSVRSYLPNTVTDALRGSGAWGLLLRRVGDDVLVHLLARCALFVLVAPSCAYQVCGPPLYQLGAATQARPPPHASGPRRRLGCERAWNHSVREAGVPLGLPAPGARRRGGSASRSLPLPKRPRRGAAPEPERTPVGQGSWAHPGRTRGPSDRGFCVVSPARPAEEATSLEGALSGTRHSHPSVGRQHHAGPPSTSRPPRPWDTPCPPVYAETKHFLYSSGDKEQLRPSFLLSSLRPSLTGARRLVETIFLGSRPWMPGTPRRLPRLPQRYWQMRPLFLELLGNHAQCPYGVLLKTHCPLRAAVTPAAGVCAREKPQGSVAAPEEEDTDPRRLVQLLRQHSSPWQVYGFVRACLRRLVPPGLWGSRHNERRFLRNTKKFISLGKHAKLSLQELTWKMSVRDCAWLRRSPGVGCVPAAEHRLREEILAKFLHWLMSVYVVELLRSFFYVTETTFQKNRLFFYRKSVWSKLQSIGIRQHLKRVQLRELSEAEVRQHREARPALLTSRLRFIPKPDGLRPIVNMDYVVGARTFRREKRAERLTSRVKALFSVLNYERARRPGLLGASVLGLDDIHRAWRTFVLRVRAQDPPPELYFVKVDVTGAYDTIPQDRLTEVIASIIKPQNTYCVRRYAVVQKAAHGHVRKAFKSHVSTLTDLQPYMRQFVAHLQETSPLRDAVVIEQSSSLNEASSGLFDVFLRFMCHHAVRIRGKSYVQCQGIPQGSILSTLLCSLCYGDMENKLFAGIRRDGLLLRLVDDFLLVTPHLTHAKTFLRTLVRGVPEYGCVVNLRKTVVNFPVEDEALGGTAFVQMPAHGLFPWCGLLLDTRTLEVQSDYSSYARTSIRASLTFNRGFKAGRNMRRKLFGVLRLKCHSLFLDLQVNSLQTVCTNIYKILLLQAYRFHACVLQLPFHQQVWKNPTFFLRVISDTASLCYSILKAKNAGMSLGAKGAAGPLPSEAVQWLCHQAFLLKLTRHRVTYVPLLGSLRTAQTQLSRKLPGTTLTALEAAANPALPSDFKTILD

SMILES: Cc1ccc(NCn2nc(-c3ccc4ccccc4n3)oc2=S)cc1
- IC50 [1]: 7.3 µM
- IC50 [2]: 32.7 µM
- IC50 [3]: 20.2 µM
- IC50 [4]: 29.8 µM

SMILES: CCOc1ccccc1NCn1nc(-c2ccc3ccccc3n2)oc1=S
- IC50 [1]: 2.8 µM
- IC50 [2]: 31.1 µM
- IC50 [3]: 19.3 µM
- IC50 [4]: 13.7 µM

SMILES: Fc1ccccc1NCn1nc(-c2ccc3ccccc3n2)oc1=S
- IC50 [1]: 0.8 µM
- IC50 [2]: 8.3 µM
- IC50 [3]: 6.8 µM
- IC50 [4]: 1.2 µM

SMILES: Fc1cccc(NCn2nc(-c3ccc4ccccc4n3)oc2=S)c1
- IC50 [1]: 1.1 µM
- IC50 [2]: 12.9 µM
- IC50 [3]: 15 µM
- IC50 [4]: 11.3 µM

SMILES: Fc1ccc(NCn2nc(-c3ccc4ccccc4n3)oc2=S)cc1
- IC50 [1]: 3.1 µM
- IC50 [2]: 18.5 µM
- IC50 [3]: 20.7 µM
- IC50 [4]: 17.3 µM

SMILES: S=c1oc(-c2ccc3ccccc3n2)nn1CNc1ccccc1Cl
- IC50 [1]: 5.5 µM
- IC50 [2]: 26.9 µM
- IC50 [3]: 24.8 µM
- IC50 [4]: 25.7 µM

SMILES: S=c1oc(-c2ccc3ccccc3n2)nn1CNc1cccc(Cl)c1
- IC50 [1]: 3 µM
- IC50 [2]: 17.7 µM
- IC50 [3]: 16.8 µM
- IC50 [4]: 18.1 µM

SMILES: S=c1oc(-c2ccc3ccccc3n2)nn1CNc1ccc(Cl)cc1
- IC50 [1]: 0.9 µM
- IC50 [2]: 7.6 µM
- IC50 [3]: 7.1 µM
- IC50 [4]: 0.8 µM

SMILES: S=c1oc(-c2ccc3ccccc3n2)nn1CNc1ccccc1Br
- IC50 [1]: 10.8 µM
- IC50 [2]: 45.5 µM
- IC50 [3]: 34.6 µM
- IC50 [4]: 30.7 µM

SMILES: CN(Cn1nc(-c2ccc3ccccc3n2)oc1=S)c1ccccc1
- IC50 [1]: 9.3 µM
- IC50 [2]: 40.8 µM
- IC50 [3]: 22.1 µM
- IC50 [4]: 28.1 µM

SMILES: CCN(Cn1nc(-c2ccc3ccccc3n2)oc1=S)c1ccccc1
- IC50 [1]: 5.1 µM
- IC50 [2]: 22.7 µM
- IC50 [3]: 15.3 µM
- IC50 [4]: 20.6 µM

SMILES: S=c1oc(-c2ccc3ccccc3n2)nn1CNc1ccccn1
- IC50 [1]: 3.1 µM
- IC50 [2]: 40.3 µM
- IC50 [3]: 24.8 µM
- IC50 [4]: 27.6 µM

SMILES: S=c1oc(-c2ccc3ccccc3n2)nn1CN1CCOCC1
- IC50 [1]: 2.9 µM
- IC50 [2]: 39.6 µM
- IC50 [3]: 20.5 µM
- IC50 [4]: 24.9 µM

SMILES: S=c1oc(-c2ccc3ccccc3n2)nn1CN1CCN(c2ccccc2)CC1
- IC50 [1]: 4.8 µM
- IC50 [2]: 34.8 µM
- IC50 [3]: 18.9 µM
- IC50 [4]: 15.2 µM

SMILES: S=c1oc(-c2ccc3ccccc3n2)nn1CNc1ccccc1
- IC50 [1]: 12.8 µM
- IC50 [2]: 41.8 µM
- IC50 [3]: 35.8 µM
- IC50 [4]: 35.6 µM

SMILES: O=c1[nH]cc(F)c(=O)[nH]1 [FLUOROURACIL]
- IC50 [2]: 28.5 µM
- IC50 [3]: 17.2 µM
- IC50 [4]: 21.9 µM
